Screening results from PubChem BioAssay.
IMP-1 inh-1 = blocks Pseudomonas aeruginosa IMP-1 metallo-beta-lactamase. actives 0.45% (n = 290,000). inhibition, % at 5.6 µM. purified IMP-1, nitrocefin hydrolysis, epi-absorbance fluorescence;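 active = inhibition above the mean plus 3 SD of all compounds in the same screening run, cut at about 4.5% in these data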;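 note: 0% = IMP-1 with DMSO and 100% = DMSO wells lacking enzyme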
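System: Purified recombinant IMP-1 metallo-beta-lactamase enzyme | Measured by: Fluorescence quenching readout, ex 480/em 530 nm | Replication: Singlicate | Incubation: 15 min preincubation plus 25 min reaction at 25 °C | Evaluation: Percent inhibition from optical density relative to buffer-blank wells | Benchmarks: DMSO with and without IMP-1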
UBC9 SUMO inh = SUMOylation inhibition | P63279 | HTRF SUMOylation assay, SAE1/SAE2 + UBC9, in vitro | inhibition, % at 35 µM | actives 0.36% (n = 290,000) | AID 2006; in the data active = inhibition above about 50%, passing the limit was not always enough
Target sequence (P63279 whole entry, looked up): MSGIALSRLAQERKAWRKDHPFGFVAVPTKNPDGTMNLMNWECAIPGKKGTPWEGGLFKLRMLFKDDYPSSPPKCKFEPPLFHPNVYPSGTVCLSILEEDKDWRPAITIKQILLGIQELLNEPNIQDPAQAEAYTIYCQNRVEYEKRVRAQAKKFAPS
DNA FID counter = displaces DNA intercalator in HCV helicase counter-screen | DNA fluorescent intercalator displacement, fluorescence | inhibition, % at 7.9 µM | actives 0.17% (n = 290,000) | AID 1845; in the data active = inhibition above about 37%;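 note: 0% = vehicle and 100% = reference compound; higher means more ethidium bromide displaced from hairpin DNA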
SUMO Mot1 rescue = blocks SUMOylation pathway, rescuing yeast Mot1-301 growth; growth rescue, % at 18.8 µM; S. cerevisiae Mot1-301 growth rescue, ATP luminescence, 38.5C; percent above DMSO median, 100 means doubled; AID 2716; actives 1% (n = 320,000);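 active = every valid replicate shows activation above 250% relative to neutral control wells; inactive = the rest, any valid replicate at or below 250%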;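 note: OY570 slx delta 5 strain wells were the positive control but not used for scaling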
NALP1 inh = NALP1 inhibition; S. cerevisiae NALP1/ASC/caspase-1 growth, X-gal OD620, 72 h; inhibition, % at 10 µM; actives 0.61% (n = 280,000); AID 2071; in the data active = inhibition mostly above about 24%, no sharp cut-off; inactive = mostly below about 32%
VIM-2 inh = inhibitors of Pseudomonas aeruginosa VIM-2 metallo-beta-lactamase; inhibition, % at 5.6 µM; actives 0.89% (n = 290,000); AID 1527; purified VIM-2, nitrocefin hydrolysis, epi-absorbance fluorescence;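 active = inhibition above the mean of all tested compounds plus 3 SD, cutoff set per screening run, cut at about 7.5% in these data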;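 note: red hydrolysis product quenches plate fluorescence so inhibitors raise well fluorescence; 0% = enzyme with DMSO and 100% = DMSO without enzyme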
IMP-1 inh-2 = selectivity counter-screen for VIM-2 inhibitors: IMP-1 metallo-beta-lactamase inhibitors; purified IMP-1, nitrocefin hydrolysis, epi-absorbance fluorescence; AID 1856; 1,300 tested, under 10 active; inhibition, % at 5.6 µM; shares compounds with VIM-2 inh; call rule not given here;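 note: 0% = enzyme with vehicle and 100% = vehicle without enzyme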
VIM-2 FRET ctr = VIM-2 FRET inhibition, artifact counter-screen. purified VIM-2, CCF2 FRET substrate hydrolysis. AID 1857. actives 23% (n = 1,300). inhibition, % at 5.6 µM. shares compounds with VIM-2 inh;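 active = inhibition above the mean of all tested compounds plus 3 SD, cut at about 19% in these data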;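 note: 0% = VIM-2 plus DMSO and 100% = no enzyme wells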
TEM-1 inh = selectivity counter-screen for VIM-2 inhibitors: E. coli TEM-1 inhibitors. Purified TEM-1, nitrocefin hydrolysis, epi-absorbance fluorescence. actives 3% (n = 1,300). inhibition, % at 5.6 µM. shares compounds with VIM-2 inh. AID 1866;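 active = inhibition above that campaign's mean inhibition plus 3 SD, cut at about 0.46% in these data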;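 note: 0% = TEM-1 with DMSO and 100% = TEM-1 with 100 µM potassium clavulanate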
Target sequence (P62593 whole entry, looked up): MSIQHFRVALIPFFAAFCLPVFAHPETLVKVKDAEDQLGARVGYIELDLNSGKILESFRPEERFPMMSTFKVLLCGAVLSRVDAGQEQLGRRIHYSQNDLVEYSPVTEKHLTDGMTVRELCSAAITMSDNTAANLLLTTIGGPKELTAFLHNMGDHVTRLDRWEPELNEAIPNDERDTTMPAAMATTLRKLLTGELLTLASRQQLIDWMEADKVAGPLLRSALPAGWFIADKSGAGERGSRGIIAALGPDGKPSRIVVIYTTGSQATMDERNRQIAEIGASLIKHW
VIM-2 inh conf = confirmation of P. aeruginosa VIM-2 metallo-beta-lactamase inhibitors; shares compounds with VIM-2 inh; purified VIM-2, nitrocefin hydrolysis, epi-absorbance; inhibition, % at 5.6 µM; actives 96% (n = 1,300);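 active = inhibition of the VIM-2 beta-lactamase enzyme above about 11% from the earlier first-round screen, limit read from the data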;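 note: 0% = VIM-2 with DMSO and 100% = buffer wells without enzyme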
* = called active by the depositor; x = no result shown. Compounds with a hit are over-represented: about 2.9% of the library has one in this group of screens.

SMILES	IMP-1 inh-1	UBC9 SUMO inh	DNA FID counter	SUMO Mot1 rescue	NALP1 inh	VIM-2 inh	IMP-1 inh-2	VIM-2 FRET ctr	TEM-1 inh	VIM-2 inh conf
COc1ccc(C(=O)NC(C)c2ccc(-n3ccnc3)cc2)c(OC)c1 (centres undefined)	-3.4	-6.9	-22.5	262.8	5.3	21.6*	-4.7	-6.7	-8.5	34.2*
CN1C(=O)N(CC(=O)N2CCN(S(=O)(=O)c3ccc(Cl)s3)CC2)C(=O)C12CCCCC2	x	x	x	-2.6	x	x	x	x	x	x
CC(=O)Nc1cccc(-c2nnc(SCC(=O)n3c4c(c5ccccc53)CCCC4)n2C)c1	-1.9	-2.8	-8.9	11.4	13.1	15.5*	-3.9	9.4	-8.9	4.6
CCN1CCN(c2ncc(C(=O)Nc3ccccc3C(=O)OC)c3ccccc23)CC1	-2.0	2.1	6.5	x	32.9	18.2*	-3.6	3.1	-5.5	30.5*
O=C1C2C(C(=O)N1/N=C/c1cc([N+](=O)[O-])c(O)cc1O)C1C=CC2C12CC2 (centres undefined)	-2.8	21.6	-3.3	4.6	10.6	-3.5	x	x	x	x
Oc1ccc2ccccc2c1-c1sc(Nc2ccccc2)n[n+]1-c1ccc(F)cc1	0.5	10.1	-4.3	2.2	13.2	16.9*	4.9*	-3.7	1.3*	8.2*
CN1CCN(c2ccc(NC(=O)COc3cccc4ccccc34)cc2)CC1	-2.7	2.6	13.9	189.3	26.6	27.8*	-2.6	-4.6	-4.1	33.4*
Cc1c(OC(C)C(=O)NC2CC(C)(C)NC(C)(C)C2)ccc2c3c(c(=O)oc12)CCC3 (centres undefined)	0.8	12.8	35.6	3.5	4.6	25.8*	-2.3	-2.3	-11.5	37.5*
CC(=O)c1ccc(-c2ccccc2OC(F)(F)F)o1	-3.6	-1.0	-2.6	69.2	19.9	0.7	x	x	x	x
CSS(=O)(=O)c1cccc2cccnc12	-1.8	16.7	-2.1	-26.8	20.3	38.4*	-2.5	-30.2	-5.3	42.8*
CCN(CC)C(=O)CSc1nnc2c3ccccc3n(C)c2n1	-5.6	9.5	-16.5	6.6	-5.3	13.7*	-2.9	0.3	-5.0	24.4*
CCOCCCn1c(=N)c(C(=O)NCCN2CCOCC2)cc2c(=O)n3cccc(C)c3nc21	-1.9	x	19.9	-7.8	x	1.4	x	x	x	x
O=c1[nH]nc(-c2ccc(NCCCO)c([N+](=O)[O-])c2)c2ccccc12	-1.2	12.8	-9.2	-3.7	4.4	24.0*	-2.5	3.4	-1.7	33.5*
CCN(CC)CCNC(=O)c1cc2c(=O)n(CC)c3ccccc3c2s1	-3.5	4.4	13.8	-0.1	-0.5	13.6*	-2.5	-1.1	-4.2	20.6*
CC(=O)NN1C(=O)c2ccc(Oc3ccc([N+](=O)[O-])cc3)cc2C1=O	-2.4	21.5	1.7	170.2	8.4	-4.4	x	x	x	x
Cc1nnc2c(NC3CCCC3)nc3ccccc3n12	-2.4	13.0	-22.7	-14.1	11.5	12.3*	-3.0	-3.8	-5.0	22.7*
COc1ccccc1NS(=O)(=O)c1cc(NC(=O)CNC(=O)c2cc(C)cc(C)c2)ccc1C	-1.5	-35.5	-13.3	25.1	x	-1.9	x	x	x	x
O=C1/C(=C/c2ccccc2)CSc2sccc21	2.5	-5.7	-7.1	9.6	10.7	-2.3	x	x	x	x
COc1ccccc1NC(=O)c1c(NC(=O)c2ccco2)sc2c1CCC2	-1.1	30.1	-3.2	7.0	-5.3	-3.3	x	x	x	x
CN1C(=O)/C(=C/c2ccccc2F)Sc2ccc(C(=O)N3CCCC3)cc21	-1.9	15.7	-51.2	7.5	30.8	-0.4	x	x	x	x
CCCOc1ccc(N2C(=O)CC(N3CCN(c4ccccc4F)CC3)C2=O)cc1 (centres undefined)	-1.9	16.1	-13.0	30.3	1.6	-4.3	x	x	x	x
O=C1N[C@@H](Cc2cn(S(=O)(=O)c3ccccc3)c3ccccc23)C(=O)N[C@H]1Cc1ccccc1	x	x	x	0.0	x	x	x	x	x	x
Cc1nc2nc(SCc3ccc([N+](=O)[O-])cc3)[nH]c2cc1Br	-1.3	24.7	1.1	-1.0	22.6	-2.5	x	x	x	x
CC1C/C(=C/c2cccs2)C(=O)/C(=C/c2cccs2)C1 (centres undefined)	-0.9	40.4	-7.4	40.8	34.8	3.0	x	x	x	x
O=C(OCC(=O)N1CCN(C(=O)c2ccco2)CC1)c1cc(-c2ccc(F)cc2)nc2ccccc12	-3.2	-3.0	-35.2	14.6	30.8	-5.0	x	x	x	x
SMILES	IMP-1 inh-1	UBC9 SUMO inh	DNA FID counter	SUMO Mot1 rescue	NALP1 inh	VIM-2 inh	IMP-1 inh-2	VIM-2 FRET ctr	TEM-1 inh	VIM-2 inh conf
CC1CCCC(C)N1C(=O)CSc1nnc(NC(=O)c2cccs2)s1 (centres undefined)	-1.9	6.5	-22.0	7.0	15.0	19.6*	-3.6	51.9*	-5.8	36.8*
CC(=O)c1ccc(Nc2nc(-c3cccnc3)cs2)cc1	-3.2	26.8	-17.4	0.6	11.9	14.2*	-2.8	-3.5	-7.5	15.4*
CN(C)CCCNc1ccc(-c2nn(C)c(=O)c3ccccc23)cc1[N+](=O)[O-]	-1.4	4.2	13.9	7.6	26.7	61.3*	-2.9	2.2	-7.8	71.3*
CC(Oc1ccc2c3c(c(=O)oc2c1)CCC3)C(=O)NC1CCN(Cc2ccccc2)CC1 (centres undefined)	-2.5	x	10.9	1.7	9.2	22.3*	-3.4	2.1	-6.5	31.4*
O=C(NN1C(=O)NC2(CCCCC2)C1=O)c1ccc(Cl)c(Cl)c1	x	x	x	-14.1	x	x	x	x	x	x
CN1CCCC1CCNc1ccc2oc3ccccc3c(=O)c2c1 (centres undefined)	1.9	15.9	23.2	-6.1	9.0	15.7*	-1.8	-2.2	-4.8	17.5*
Cc1nc2ccc(S(=O)(=O)N(C)CC(=O)NCc3ccc(N(C)C)cc3)cc2s1	-1.9	x	-24.8	10.9	-4.5	-4.0	x	x	x	x
c1ccc(-c2nccc(-c3ccco3)n2)nc1	-0.8	11.5	-4.3	-8.8	-9.5	33.6*	-5.1	-19.7	-6.8	29.8*
CCN1C(=O)N[C@@H](CCc2ccccc2)C(C(C)=O)=C1C	x	x	x	5.7	x	x	x	x	x	x
CCc1nnc2c(NCCc3ccc(OC)c(OC)c3)nc3ccccc3n12	-1.9	5.7	-41.4	x	8.0	14.7*	-2.1	0.2	-3.7	20.6*
c1ccc2c(c1)ncn2-c1ccc(-c2ccnc3ncnn23)cc1	-3.4	5.3	-7.8	-25.7	19.6	30.3*	-2.0	-9.8	-3.3	64.8*
